# miR-122 sensor = miR-122 inhibition in Huh7 cells; Huh7 miR-122 Renilla luciferase sensor, 48 h; neutral wells = 0, positive control = 100; activation (reporter increase), % at 12.5 µM; 0.3% of 340,000 active; AID 602342;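 active means mean replicate activation score at least 90 and every replicate individually at or above 90; inconclusive means only one of the two criteria met; inactive means neither criterion met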;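 further: higher luciferase means less miR-122 activity so hits act as miR-122 inhibitors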
# E-sel inducer = E-selectin induction on HUVECs; P16581; HUVEC E-selectin immunofluorescence imaging; normalized: neutral wells 0, TNF-alpha wells 100; activation, % at 7.58 µM; 0.37% of 260,000 active;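 active means mean E-selectin-positive cell signal at least 10% of the positive control, reached in at least 60% of replicates, without over 20% cell loss; inconclusive means no rule given, readout overlaps actives, possibly toxicity-flagged; inactive means the rest, including those meeting only one limit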
#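 Test system: HUVEC; input: 3,000 HUVEC/well; measured by: immunofluorescence imaging; read-out: % PE-positive cells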
# GSIS activator = GLuc luminescence reporter in INS-1E cells, primary screen for activators of glucose-dependent secretion of insulin; AID 743287; 0.61% of 370,000 active; activation, % at 16.6 µM; INS-1E GLuc reporter insulin secretion, 2-3 h;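 active means lowest replicate activation of at least 40%, so every replicate reaches that level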
# CFTR F508del cor = correctors of CFTR F508del function in bronchial epithelial cells; CFBE cells, YFP halide quenching; stimulated with forskolin plus potentiator P3; % fluorescence drop versus neutral controls; AID 720511; activity (quench increase), % at 7.58 µM; 0.36% of 350,000 active;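 active means mean added fluorescence quench of at least 8% versus neutral control, with both replicates also reaching 8%; inconclusive means only one of the mean or replicate conditions met; inactive means mean below 8% and not both replicates reaching 8%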;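 further: cells transiently co-express mutant CFTR-F508del with the halide-sensitive YFP; corrector assay measuring rescue of mutant channel to the surface after 24 h compound exposure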
# DENV2 CPE rescue = inhibitors of DENV2 cytopathic effect | CPE inhibition, % at 9.99 µM | DENV2-infected cells, cytopathic effect rescue, plate reader | 1.7% of 350,000 active; in the data active means CPE inhibition above about 20%, passing the limit was not always enough; inconclusive means no clear call, values can overlap the other calls; tested in BHK-21 cells
# ERAP1 HTS inh = ERAP1 (human) enzyme inhibition. recombinant ERAP1, Leu-AMC fluorescence, 60 min. 0.15% of 340,000 active. inhibition, % at 10.7 µM. Q9NZ08;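 active means mean replicate inhibition of at least 30%, or all replicates individually reaching that 30% level; inactive means mean below 30% and not every replicate reaching it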
# Target sequence (Q9NZ08 whole entry, looked up): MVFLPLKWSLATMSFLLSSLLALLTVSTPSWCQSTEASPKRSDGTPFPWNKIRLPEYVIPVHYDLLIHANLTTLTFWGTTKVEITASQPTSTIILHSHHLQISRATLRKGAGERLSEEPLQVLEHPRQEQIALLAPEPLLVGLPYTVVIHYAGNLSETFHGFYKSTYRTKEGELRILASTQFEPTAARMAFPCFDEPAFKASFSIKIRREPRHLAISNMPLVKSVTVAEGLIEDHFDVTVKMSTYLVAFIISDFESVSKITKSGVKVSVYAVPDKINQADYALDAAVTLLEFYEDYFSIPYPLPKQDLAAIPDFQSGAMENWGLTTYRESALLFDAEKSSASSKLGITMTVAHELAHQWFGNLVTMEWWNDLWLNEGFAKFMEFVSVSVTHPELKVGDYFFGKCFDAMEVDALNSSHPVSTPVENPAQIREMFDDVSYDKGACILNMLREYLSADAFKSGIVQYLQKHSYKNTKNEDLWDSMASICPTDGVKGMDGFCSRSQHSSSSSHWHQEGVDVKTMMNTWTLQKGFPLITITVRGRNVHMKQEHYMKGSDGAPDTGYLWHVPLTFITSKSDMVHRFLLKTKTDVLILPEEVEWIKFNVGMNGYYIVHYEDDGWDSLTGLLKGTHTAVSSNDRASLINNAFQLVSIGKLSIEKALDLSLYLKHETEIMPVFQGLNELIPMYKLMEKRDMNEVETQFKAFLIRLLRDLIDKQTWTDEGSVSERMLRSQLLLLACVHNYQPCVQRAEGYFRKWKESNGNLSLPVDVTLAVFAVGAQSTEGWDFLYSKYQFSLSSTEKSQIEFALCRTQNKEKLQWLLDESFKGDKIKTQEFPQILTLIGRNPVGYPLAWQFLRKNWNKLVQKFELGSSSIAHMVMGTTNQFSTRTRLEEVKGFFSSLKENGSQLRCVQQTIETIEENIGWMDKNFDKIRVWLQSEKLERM
# A number is an active result; 0 = inactive; ? = inconclusive; - = not tested or not shown. Rows were chosen to be rich in hits. Some 2.6% of all compounds tested hit in one or more screens of this group.
SMILES,miR-122 sensor,E-sel inducer,GSIS activator,CFTR F508del cor,DENV2 CPE rescue,ERAP1 HTS inh
O=C(C[C@H]1CC[C@H]2[C@@H](COC[C@@H](O)CN2C(=O)c2ccccc2F)O1)NCc1ccc(-c2ccccc2)cc1,0,0,0,0,0,0
C=C1C(=O)O[C@H]2C[C@]3(C)C([C@@H](OC(=O)/C(C)=C/C)[C@H]12)[C@](C)(O)CC[C@H]3O (stereo partly specified),0,-,0,0,0,0
CCC(=O)N1C[C@@H]2[C@H](c3ccccc31)[C@H](CO)N2Cc1ccccc1F,0,0,0,0,0,0
O=C(C[C@H]1CC[C@H](NS(=O)(=O)c2ccccc2)[C@H](CO)O1)NCc1ccccc1F,-,0,0,0,-,0
Cc1ccc(S(=O)(=O)c2c(N)n(Cc3ccco3)c3nc4ccccc4nc23)cc1,121.4,-,-,-,-,0
CCOc1ncccc1C(=O)NC(C)CCc1ccccc1 (stereo unspecified),0,0,51,0,0,0
C[C@H]1CN([C@@H](C)CO)C(=O)c2cc(NC(=O)C3CC3)ccc2O[C@@H]1CN(C)Cc1ccc(C(F)(F)F)cc1,0,0,0,0,0,0
CN(C)C(=O)C[C@@H]1CC[C@H]2[C@@H](COC[C@@H](O)CN2Cc2ccc(C(F)(F)F)cc2)O1,0,0,0,0,0,-
COc1ccc(NC(=O)N(C)C[C@H]2OCCCC[C@H](C)Oc3ccc(NS(=O)(=O)c4cccs4)cc3C(=O)N([C@@H](C)CO)C[C@H]2C)cc1,0,0,0,0,0,0
Cc1ccc(S(=O)(=O)Nc2ccc3c(c2)C(=O)N([C@@H](C)CO)C[C@H](C)[C@H](CN(C)C)OCCCC[C@H](C)O3)cc1,0,0,0,0,-,-
C[C@@H]1CN([C@H](C)CO)C(=O)c2cc(-c3ccc(C(=O)N(C)C)cc3)cnc2O[C@@H]1CN(C)C(=O)c1ccncc1,0,0,0,0,0,0
COC(CNC(=O)[C@H](Cc1ccccc1)N1Cc2ccccc2C1=O)OC,0,0,0,8.5,0,0
COCCNc1ncnc2c1ncn2[C@H]1CN(Cc2cc(OC)c(OC)c(OC)c2)C[C@@H](CO)O1,0,0,-,0,0,0
O=C(c1ccccn1)N1CC2(C1)[C@H](c1ccccc1)[C@@H](CO)N2Cc1ccc(F)cc1,-,0,0,0,39,0
CN(C)C(=O)c1ccc(-c2ccc(C3[C@@H]4CN(C(=O)C5CCCCC5)C[C@H]3N4)cc2)cc1 (stereo partly specified),-,0,0,0,0,0
Cc1noc(C)c1S(=O)(=O)N(C)C[C@@H]1OCCCC[C@@H](C)Oc2ccc(NS(=O)(=O)c3cccs3)cc2C(=O)N([C@H](C)CO)C[C@H]1C,0,0,0,0,0,0
C[C@@H]1CN([C@H](C)CO)S(=O)(=O)c2ccc(C#CC3CC3)cc2O[C@@H]1CN(C)C(=O)c1ccccc1,0,0,0,0,-,0
Cc1cc(=O)[nH]c(-c2ccccc2O)n1,0,-,0,0,0,0
C[C@H]1CN([C@@H](C)CO)C(=O)c2cccc(NC(=O)C3CCCCC3)c2O[C@@H]1CN(C)C(=O)Nc1ccc2c(c1)OCO2,0,0,0,0,58.1,0
CC(=O)NC[C@H]1[C@@H](c2ccc(C3=CCCCC3)cc2)[C@@H](CO)N1C(=O)NC(C)C,0,0,0,0,54.9,-
CCN1CCN(S(=O)(=O)c2ccc(Cl)c(C(=O)N(C)CCOc3ccc(Cl)cc3)c2)CC1,-,0,0,0,67,0
Cc1ccccc1C(=O)OCC(=O)N1CC(=O)Nc2ccccc21,0,-,-,-,0,0
O=C(c1cccc(F)c1)N1C[C@@H]2[C@H](c3ccccc31)[C@H](CO)N2C(=O)C1CC1,0,0,0,0,32,0
COc1cccc(NC(=O)N(C)C[C@H]2Oc3ncc(C#Cc4ccccc4)cc3C(=O)N([C@H](C)CO)C[C@@H]2C)c1,0,0,0,0,0,0
COc1ccc(S(=O)(=O)Nc2ccc(N3CCOCC3)cc2)cc1,0,0,0,0,0,0
SMILES,miR-122 sensor,E-sel inducer,GSIS activator,CFTR F508del cor,DENV2 CPE rescue,ERAP1 HTS inh
N#C[C@H]1[C@@H](c2ccc(C#Cc3ccccc3F)cc2)[C@@H](CO)N1C(=O)C1CCOCC1,-,0,0,0,0,0
Cc1ccc(S(=O)(=O)NN=C2C3CC4CC(C3)CC2C4)cc1,0,0,0,0,?,0
Cc1ccc(S(=O)(=O)N(C)C[C@H]2OCCCC[C@H](C)Oc3ccc(NS(=O)(=O)c4ccc(Cl)cc4)cc3C(=O)N([C@@H](C)CO)C[C@@H]2C)cc1,0,0,0,0,0,0
COC(=O)C1CCN(c2cc(Cl)nc(N)n2)CC1,0,0,48,0,-,0
COc1ccc(S(=O)(=O)Nc2ccc3c(c2)C(=O)N([C@H](C)CO)C[C@H](C)[C@H](CN(C)C(=O)Nc2cccc4ccccc24)O3)cc1,0,0,0,0,0,0
C[C@@H]1CN([C@H](C)CO)C(=O)c2cc(NC(=O)C3CCCCC3)ccc2O[C@H]1CN(C)C(=O)Nc1ccc2c(c1)OCO2,0,176.9,0,0,-,-
Cc1ccc(S(=O)(=O)Nc2ccc3c(c2)C(=O)N([C@H](C)CO)C[C@H](C)[C@@H](CN(C)S(=O)(=O)c2ccc(Cl)cc2)OCCCC[C@H](C)O3)cc1,0,0,0,0,37,-
CC(C)(C)OC(=O)N1CCC(C(=O)Nc2ccc(C(=O)N3CCCC3)cc2)CC1,0,0,0,0,0,0
Cc1ncc(CO)c(/C=N/NC(=O)c2ccoc2C)c1O,0,0,0,0,0,0
CCOc1ccccc1Nc1cc2n(c(=O)n1)CCc1cc(OC)c(OC)cc1-2,-,-,76,0,0,0
COc1ccc(NC(=O)Nc2ccc3c(c2)C(=O)N([C@H](C)CO)C[C@H](C)[C@H](CN(C)C(=O)NC(C)C)OCCCC[C@H](C)O3)cc1,0,-,0,0,33.5,0
CO[C@H]1CN(C)C(=O)c2ccc(NC(=O)CC(F)(F)F)cc2OC[C@@H](C)N(C(=O)c2ccccc2F)C[C@H]1C,-,0,0,0,62,0
CCCCc1cc(=O)oc2c(CN(CC)CC)c(O)c(Cl)cc12,0,-,-,-,-,-
CN1C(=O)c2cc(NC(=O)c3cccc(F)c3)ccc2OC[C@@H]2O[C@@H](CC(=O)NC3CCC3)CC[C@@H]21,0,0,0,0,0,-
C[C@@H]1CN([C@@H](C)CO)C(=O)Cc2cc(NS(=O)(=O)c3cccs3)ccc2O[C@H]1CN(C)S(=O)(=O)c1ccccc1,0,0,0,0,77.8,0
O=C1c2cccc3c(O)ccc(c23)C(=O)N1c1ccc(Cl)cc1,0,-,0,18.5,0,0
Cc1ccc(C2(C)NC(=O)N(CC(=O)Nc3ccc(-c4nc5ccc(C)cc5s4)cc3)C2=O)cc1 (stereo unspecified),-,0,43.8,0,0,0
CSCCC(N=C1NS(=O)(=O)c2ccccc21)C(=O)NCCc1ccccc1 (stereo unspecified),0,0,0,0,58,0
COc1ccc(CN(C)C[C@H]2OCCCC[C@H](C)Oc3ccc(NS(=O)(=O)c4ccc(F)cc4)cc3C(=O)N([C@H](C)CO)C[C@H]2C)cc1,0,-,0,0,33,0
O=C(C[C@H]1CC[C@H]2[C@@H](COC[C@@H](O)CN2Cc2ccccc2)O1)N1CCOCC1,0,0,0,0,0,0
CC(C)NC(=O)N(C)C[C@@H]1Oc2cc(C3=CCCC3)ccc2S(=O)(=O)N([C@H](C)CO)C[C@@H]1C,0,0,0,0,46.7,0
COc1ccc2c(c1)C(C)=CC(C)(C)N2S(=O)(=O)c1ccc(Br)cc1,114,-,0,0,0,0
C[C@H]1CN([C@@H](C)CO)C(=O)c2cc(NC(=O)Cc3cn(C)c4ccccc34)ccc2O[C@H]1CN(C)C(=O)Nc1ccc2c(c1)OCO2,0,-,0,0,28.4,0
C[C@@H]1CCCCO[C@@H](CN(C)S(C)(=O)=O)[C@H](C)CN([C@@H](C)CO)C(=O)c2cc(NC(=O)Cc3ccccc3)ccc2O1,0,0,0,0,52,0

# From PubChem
